ChEMBL document CHEMBL1147099, “In vitro and in vivo antibacterial activities of heteroaryl isothiazolones against resistant gram-positive pathogens” (Antimicrob Agents Chemother, 2007)
≈ marks a conversion by molar mass, not a printed value.

How the values were obtained:
Staphylococcus aureus [1] = assay: Antibacterial activity against methicillin-susceptible Staphylococcus aureus after 24 hrs by broth microdilution method; format: functional
In short: (§1)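 Broth microdilution per CLSI in cation-adjusted Mueller-Hinton II broth, final inoculum approximately 5 × 10^5 CFU/ml. Plates were incubated aerobically at 35 to 37°C for 24 h. MIC was the lowest concentration giving no visible growth. Reserpine, where used, was at a final concentration of 20 μg/ml.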

Enterococcus faecalis = assay: Antibacterial activity against Enterococcus faecalis; format: functional
In short: (§2)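 Aerobic isolates run by CLSI broth microdilution in cation-adjusted Mueller-Hinton II broth (streptococci plus 2–5% lysed horse blood), about 5 × 10^5 CFU/ml final; 24 h at 35–37°C aerobically; MIC read as lowest concentration without visible growth.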

Enterococcus faecium = assay: Antibacterial activity against Enterococcus faecium; format: functional; in short: as §2
Streptococcus pyogenes = assay: Antibacterial activity against Streptococcus pyogenes; format: functional; in short: as §2
[2] = Cmax in mouse at 20 mg/kg, sc; format: ADME, organism-based; set-up: dose 20 mg/kg, route subcutaneous; details: in vivo
In short: (§3)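 Fasted mice given one subcutaneous dose (20 or 50 mg/kg); blood taken from groups of three at 0.08, 0.25, 0.5, 1, 2, 4, 8, 24 h. Plasma protein-precipitated with cold acetonitrile plus internal standard, LC-MS/MS (C8, positive ESI, SRM); calibration 5–15,000 ng/ml. Noncompartmental analysis of mean concentrations; AUC to last quantifiable point by linear trapezoidal rule.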

[3] = Cmax in mouse at 50 mg/kg, sc; format: ADME, organism-based; set-up: dose 50 mg/kg, route subcutaneous; details: in vivo; in short: as §3
[4] = AUC (0-24 hrs) in mouse at 20 mg/kg, sc; format: ADME, organism-based; set-up: time < 24 hr, dose 20 mg/kg, route subcutaneous; details: plasma; in short: as §3
[5] = AUC (0-24 hrs) in mouse at 50 mg/kg, sc; format: ADME, organism-based; set-up: time < 24 hr, dose 50 mg/kg, route subcutaneous; details: plasma; in short: as §3
[6] = Plasma half life in mouse at 20 mg/kg, sc; format: ADME, organism-based; set-up: dose 20 mg/kg, route subcutaneous
[7] = Plasma half life in mouse at 50 mg/kg, sc; format: ADME, organism-based; set-up: dose 50 mg/kg, route subcutaneous
[8] = Tmax in mouse at 20 mg/kg, sc; format: ADME, organism-based; set-up: dose 20 mg/kg, route subcutaneous; details: in vivo; in short: as §3
[9] = Tmax in mouse at 50 mg/kg, sc; format: ADME, organism-based; set-up: dose 50 mg/kg, route subcutaneous; details: in vivo; in short: as §3
Staphylococcus aureus [10] = assay: Antibacterial activity against methicillin-resistant Staphylococcus aureus after 24 hrs by broth microdilution method; format: functional; in short: as §1
Streptococcus pneumoniae = assay: Antibacterial activity against Streptococcus pneumoniae by agar dilution method; format: functional
Streptococcus viridans = assay: Antibacterial activity against Streptococcus viridans after 24 hrs by broth microdilution method; format: functional
In short: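 CLSI broth microdilution in cation-adjusted Mueller-Hinton II broth, final inoculum about 5 × 10^5 CFU/ml for most strains; streptococci supplemented with 2–5% lysed horse blood, H. influenzae in Haemophilus test medium. Aerobic incubation at 35–37°C for 24 h; MIC = lowest concentration with no visible growth.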

Staphylococcus aureus [11] = assay: Antibacterial activity against ethidium bromide-resistant Staphylococcus aureus BSA678 after 24 hrs by broth microdilution method; format: functional; details: BSA678, 24 h; in short: as §1
Staphylococcus aureus [12] = assay: Effect on cellular viability of methicillin-sensitive Staphylococcus aureus ATCC 29213 by measuring the time required for recovery at 10 times MIC after 1 hr; format: functional
In short: (§4)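 S. aureus in log phase, approximately 2–4 × 10^7 CFU/ml in CAMHB, was exposed to 10× MIC for 1 h at 35 to 37°C with shaking, then diluted 1:1,000 into prewarmed CAMHB. Viable counts were taken hourly for 4 to 8 h. PAE = T − C, the time to a 1-log10 rise, treated versus untreated. Mean of two independent experiments.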

Staphylococcus aureus [13] = assay: Effect on cellular viability of methicillin-resistant Staphylococcus aureus Mu50 at 10 times MIC by measuring the time required for recovery at 10 times MIC after 1 hr; format: functional; in short: as §4
Staphylococcus aureus [14] = assay: Antibacterial activity against ethidium bromide-resistant Staphylococcus aureus Mu50 after 24 hrs by broth microdilution method; format: functional; details: Mu50, 24 h; in short: as §1
Staphylococcus aureus [15] = assay: Antibacterial activity against […] Staphylococcus aureus ATCC 29213 after 24 hrs by broth microdilution method; format: functional; details: ATCC 29213, 24 h; in short: as §1
Staphylococcus aureus [16] = assay: Antibacterial activity against ethidium bromide-resistant Staphylococcus aureus BSA643 after 24 hrs by broth microdilution method; format: functional; details: BSA643, 24 h; in short: as §1
Staphylococcus aureus [17] = assay: microbe, parasite or virus in culture; details: Mu50
Staphylococcus aureus [18] = assay: Antibacterial activity in CD1 mouse inoculated with methicillin-sensitive Staphylococcus aureus ATCC 13709 in thigh assessed as reduction of CFU/thigh at 10 mg/kg, sc after 4 hrs; format: functional; details: route subcutaneous
In short: (§5)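 Female CD-1 mice (19 to 28 g) were made neutropenic with cyclophosphamide 150 mg/kg i.p. at 4 days and 1 day before infection. Each thigh was injected i.m. with 0.1 ml of S. aureus suspension. A single s.c. dose was given 2 h postinfection, in groups of three mice. Thighs were homogenized in PBS and plated on trypticase soy agar overnight at 37°C. CFU/thigh was compared with controls at the time of treatment.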

Staphylococcus aureus [19] = assay: Antibacterial activity in CD1 mouse inoculated with methicillin-sensitive Staphylococcus aureus ATCC 13709 in thigh assessed as reduction of bacterial population at 10 mg/kg, sc after 24 hrs; format: functional; details: route subcutaneous; in short: as §5
Staphylococcus aureus [20] = assay: Antibacterial activity in CD1 mouse inoculated with methicillin-resistant Staphylococcus aureus ATCC 33591 in thigh assessed as reduction of bacterial population at 10 mg/kg, sc after 4 hrs; format: functional; details: route subcutaneous; in short: as §5
Staphylococcus aureus [21] = assay: Antibacterial activity in CD1 mouse inoculated with methicillin-resistant Staphylococcus aureus ATCC 33591 in thigh assessed as reduction of bacterial population at 10 mg/kg, sc after 6 hrs; format: functional; details: route subcutaneous; in short: as §5
Staphylococcus aureus [22] = assay: Antibacterial activity in CD1 mouse inoculated with methicillin-resistant Staphylococcus aureus ATCC 33591 in thigh assessed as reduction of bacterial population at 10 mg/kg, sc after 8 hrs; format: functional; details: route subcutaneous; in short: as §5
Staphylococcus aureus [23] = assay: Antibacterial activity in CD1 mouse inoculated with methicillin-resistant Staphylococcus aureus ATCC 33591 in thigh assessed as reduction of bacterial population at 10 mg/kg, sc after 24 hrs; format: functional; details: route subcutaneous; in short: as §5

SMILES	MIC50 (Staphylococcus aureus [1]) [µg/mL]	MIC90 (Staphylococcus aureus [1]) [µg/mL]	MIC50 (Enterococcus faecalis) [µg/mL]	MIC90 (Enterococcus faecalis) [µg/mL]	MIC50 (Enterococcus faecium) [µg/mL]	MIC90 (Enterococcus faecium) [µg/mL]	MIC50 (Staphylococcus aureus [10]) [µg/mL]	MIC90 (Staphylococcus aureus [10]) [µg/mL]	MIC50 (Streptococcus pneumoniae) [µg/mL]	MIC90 (Streptococcus pneumoniae) [µg/mL]	MIC50 (Streptococcus viridans) [µg/mL]	MIC90 (Streptococcus viridans) [µg/mL]	also measured
CC(=O)NCC1CN(c2ccc(N3CCOCC3)c(F)c2)C(=O)O1 (single isomer, unassigned) [LINEZOLID]	2 (≈ 5.93 µM)	2 (≈ 5.93 µM)	2 (≈ 5.93 µM)	> 16	2 (≈ 5.93 µM)	2 (≈ 5.93 µM)	2 (≈ 5.93 µM)	2 (≈ 5.93 µM)	1 (≈ 2.96 µM)	1 (≈ 2.96 µM)	1 (≈ 2.96 µM)	1 (≈ 2.96 µM)	MIC50 (Streptococcus pyogenes): 1 µg/mL (≈ 2.96 µM); MIC90 (Streptococcus pyogenes): 1 µg/mL (≈ 2.96 µM); Cmax [2]: 12200 ng/mL; Cmax [3]: 25500 ng/mL; AUC(0-t) at 24 h [4]: 29100 ng·h/mL; AUC(0-t) at 24 h [5]: 112000 ng·h/mL; half-life [6]: 1.17 h; half-life [7]: 2.18 h; Tmax [8]: 0.5 h; Tmax [9]: 1 h
COc1c(N2C[C@@H]3CCCN[C@@H]3C2)c(F)cc2c(=O)c(C(=O)O)cn(C3CC3)c12 [MOXIFLOXACIN]													MIC (Staphylococcus aureus [11]): > 64 µg/mL; Post anitbiotic effect (Staphylococcus aureus [12]): 1.6 h; Post anitbiotic effect (Staphylococcus aureus [13]): 1.5 h; MIC (Staphylococcus aureus [14]): 4 µg/mL (≈ 9.96 µM); MIC (Staphylococcus aureus [15]): 0.06 µg/mL (≈ 0.149 µM); MIC (Staphylococcus aureus [16]): 16 µg/mL (≈ 39.9 µM); MIC (Staphylococcus aureus [17]): 64 µg/mL (≈ 159 µM)
CN[C@H](CC(C)C)C(=O)N[C@H]1C(=O)N[C@@H](CC(N)=O)C(=O)N[C@H]2C(=O)N[C@H]3C(=O)N[C@H](C(=O)N[C@H](C(=O)O)c4cc(O)cc(O)c4-c4cc3ccc4O)[C@H](O)c3ccc(c(Cl)c3)Oc3cc2cc(c3O[C@@H]2O[C@H](CO)[C@@H](O)[C@H](O)[C@H]2O[C@H]2C[C@](C)(N)[C@H](O)[C@H](C)O2)Oc2ccc(cc2Cl)[C@H]1O [VANCOMYCIN]	1 (≈ 0.69 µM)	2 (≈ 1.38 µM)	2 (≈ 1.38 µM)	> 32	> 32	> 32	1 (≈ 0.69 µM)	8 (≈ 5.52 µM)	0.5 (≈ 0.345 µM)	0.5 (≈ 0.345 µM)	0.5 (≈ 0.345 µM)	1 (≈ 0.69 µM)	CFU/ml (Staphylococcus aureus [18]): 0.31; CFU/ml (Staphylococcus aureus [19]): 1.37; CFU/ml (Staphylococcus aureus [20]): 0.32; CFU/ml (Staphylococcus aureus [21]): 0.49; CFU/ml (Staphylococcus aureus [22]): 0.58; CFU/ml (Staphylococcus aureus [23]): 0.31
